Laboratory results reported in ChEMBL document CHEMBL1154477, “1,2,3-Triazol-carboxanilides and 1,2,3-triazol-(N-benzyl)-carboxamides as BK-potassium channel activators. XII” (Eur J Med Chem, 2008).

How the values were obtained:
Format in all cases: tissue-based
[1] = target: Calcium-activated potassium channel subunit alpha-1 (Rattus norvegicus) (UniProt Q62976); assay: (§1) Activation of BK channel in Wistar rat thoracic aorta assessed as relaxation of KCl-induced contraction
Method in brief: (§2)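 Endothelium-denuded aortic rings in Tyrode at 37 °C, gassed 95% O2/5% CO2. Denudation was confirmed by under 10% acetylcholine relaxation of KCl 20 mM tone. Rings were precontracted with KCl 20 mM, then given cumulative 3-fold increasing concentrations from 10 nM (DMSO stock, diluted in Tyrode). Efficacy was maximal relaxation as % of KCl tone; pIC50 was derived only when efficacy was ≥55%. 5-10 experiments.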

[2] = target: Calcium-activated potassium channel subunit alpha-1 (Rattus norvegicus, UniProt Q62976); assay: as §1; method in brief: as §2
[3] = target: Calcium-activated potassium channel subunit alpha-1 (Rattus norvegicus) (UniProt Q62976); assay: Activation of BK channel in Wistar rat thoracic aorta assessed as relaxation of KCl-induced contraction in presence of potassium channel blocker TEAC
Method in brief: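 Endothelium-denuded aortic rings in gassed Tyrode at 37 °C, incubated with tetraethylammonium chloride 10 mM for 20 min before KCl 20 mM precontraction. Cumulative 3-fold increasing concentrations from 10 nM were added at the plateau. Relaxation was expressed as % of KCl tone, with pIC50 as the negative log molar concentration halving the tone. 5-10 experiments.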

Calcium-activated potassium channel subunit alpha-1, sequence (Q62976 whole entry): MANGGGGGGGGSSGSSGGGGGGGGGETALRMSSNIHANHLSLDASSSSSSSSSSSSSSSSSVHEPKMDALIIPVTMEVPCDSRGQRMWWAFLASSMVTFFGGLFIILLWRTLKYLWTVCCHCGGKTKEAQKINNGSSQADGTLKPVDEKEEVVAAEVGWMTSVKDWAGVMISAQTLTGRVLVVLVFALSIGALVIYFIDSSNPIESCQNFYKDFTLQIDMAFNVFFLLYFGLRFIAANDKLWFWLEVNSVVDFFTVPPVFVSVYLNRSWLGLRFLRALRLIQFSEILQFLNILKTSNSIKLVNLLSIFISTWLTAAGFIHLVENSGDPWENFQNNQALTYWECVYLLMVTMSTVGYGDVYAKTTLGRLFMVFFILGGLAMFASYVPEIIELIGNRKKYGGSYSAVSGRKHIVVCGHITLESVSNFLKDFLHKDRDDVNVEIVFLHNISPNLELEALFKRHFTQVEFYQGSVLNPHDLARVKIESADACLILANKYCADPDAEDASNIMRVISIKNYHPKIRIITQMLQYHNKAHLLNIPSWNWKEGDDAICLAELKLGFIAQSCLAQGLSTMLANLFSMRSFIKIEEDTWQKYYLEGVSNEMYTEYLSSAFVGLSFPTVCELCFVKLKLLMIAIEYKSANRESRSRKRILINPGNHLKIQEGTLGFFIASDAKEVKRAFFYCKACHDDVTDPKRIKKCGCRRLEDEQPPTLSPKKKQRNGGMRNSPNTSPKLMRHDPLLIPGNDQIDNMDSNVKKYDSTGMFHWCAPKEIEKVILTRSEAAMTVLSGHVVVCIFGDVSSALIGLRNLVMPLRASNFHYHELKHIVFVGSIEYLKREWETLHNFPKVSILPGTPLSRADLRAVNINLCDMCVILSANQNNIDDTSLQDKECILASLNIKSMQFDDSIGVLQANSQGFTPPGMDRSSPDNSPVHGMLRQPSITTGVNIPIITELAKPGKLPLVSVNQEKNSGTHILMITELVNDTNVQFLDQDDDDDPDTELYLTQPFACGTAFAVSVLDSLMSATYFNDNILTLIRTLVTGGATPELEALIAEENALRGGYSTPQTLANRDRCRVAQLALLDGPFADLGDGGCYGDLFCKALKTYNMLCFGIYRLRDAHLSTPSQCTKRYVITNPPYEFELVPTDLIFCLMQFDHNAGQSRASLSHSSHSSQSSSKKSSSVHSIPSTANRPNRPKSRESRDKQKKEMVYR
Calcium-activated potassium channel subunit alpha-1 (Rattus norvegicus), sequence (Q62976 whole entry): as above

Structure (SMILES): Cc1c(C(=O)Nc2ccccc2)nnn1Cc1ccccc1O
- Emax [1]: 89%
- IC50 [2]: 17.8 µM
- Emax [3]: 37%

Structure (SMILES): Cc1c(C(=O)NCc2ccccc2Cl)nnn1Cc1ccccc1O
- Emax [1]: 51%

Structure (SMILES): Cc1c(C(=O)NCc2ccccc2O)nnn1Cc1ccccc1O
- Emax [1]: 76%
- IC50 [2]: 21.9 µM

Structure (SMILES): Cc1c(C(=O)Nc2ccc(Cl)cc2)nnn1Cc1ccccc1O
- Emax [1]: 53%

Structure (SMILES): Cc1c(C(=O)NCc2ccccc2O)nnn1Cc1ccccc1F
- Emax [1]: 24%

Structure (SMILES): Cc1c(C(=O)Nc2ccccc2O)nnn1Cc1ccccc1F
- Emax [1]: 35%

Structure (SMILES): Cc1c(C(=O)NCc2ccccc2O)nnn1Cc1ccccc1Cl
- Emax [1]: 49%

Structure (SMILES): Cc1c(C(=O)Nc2ccccc2O)nnn1Cc1ccccc1Cl
- Emax [1]: 52%

Structure (SMILES): O=c1[nH]c2cc(C(F)(F)F)ccc2n1-c1cc(C(F)(F)F)ccc1O
- Emax [1]: 94%
- IC50 [2]: 5.13 µM

Structure (SMILES): Cc1c(C(=O)Nc2ccccc2O)nnn1Cc1ccccc1O
- Emax [1]: 81%
- IC50 [2]: 20.4 µM

Structure (SMILES): Cc1c(C(=O)NCc2ccccc2)nnn1Cc1ccccc1O
- Emax [1]: 48%
